# In ChEMBL document CHEMBL2380260, “Structure-activity relationship of N,N'-disubstituted pyrimidinetriones as Ca(V)1.3 calcium channel-selective antagonists for Parkinson's disease” (J Med Chem, 2013):
# How the values were obtained:
# [1] = biological target: Voltage-dependent L-type calcium channel subunit alpha-1C (Oryctolagus cuniculus, UniProt P15381); assay: Antagonist activity at rabbit CaV1.2alpha1C transfected in HEK293 cells by FLIPR assay; type: cell-based
# Procedure, shortened: (§1)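 HEK293 cells stably expressing the L-type channel (rat CaV1.3 α1D with all alternative splice sites, or rabbit CaV1.2 α1C), each co-expressed with rat β3 and α2δ-1 subunits. Cells plated at 4 × 10⁴ cells/well and cultured in DMEM with 10% FBS for 4 days. Calcium influx read by Fluo-8 no-wash dye fluorescence on FLIPR Tetra. IC50 from triplicate percent-inhibition data fitted to a one-site sigmoidal model.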
# [2] = biological target: Voltage-dependent L-type calcium channel subunit alpha-1D (Rattus norvegicus, UniProt P27732); assay: Antagonist activity at rat CaV1.3alpha1D transfected in HEK293 cells by FLIPR assay; type: cell-based; procedure, shortened: as §1
# Voltage-dependent L-type calcium channel subunit alpha-1D, sequence (P27732 whole entry): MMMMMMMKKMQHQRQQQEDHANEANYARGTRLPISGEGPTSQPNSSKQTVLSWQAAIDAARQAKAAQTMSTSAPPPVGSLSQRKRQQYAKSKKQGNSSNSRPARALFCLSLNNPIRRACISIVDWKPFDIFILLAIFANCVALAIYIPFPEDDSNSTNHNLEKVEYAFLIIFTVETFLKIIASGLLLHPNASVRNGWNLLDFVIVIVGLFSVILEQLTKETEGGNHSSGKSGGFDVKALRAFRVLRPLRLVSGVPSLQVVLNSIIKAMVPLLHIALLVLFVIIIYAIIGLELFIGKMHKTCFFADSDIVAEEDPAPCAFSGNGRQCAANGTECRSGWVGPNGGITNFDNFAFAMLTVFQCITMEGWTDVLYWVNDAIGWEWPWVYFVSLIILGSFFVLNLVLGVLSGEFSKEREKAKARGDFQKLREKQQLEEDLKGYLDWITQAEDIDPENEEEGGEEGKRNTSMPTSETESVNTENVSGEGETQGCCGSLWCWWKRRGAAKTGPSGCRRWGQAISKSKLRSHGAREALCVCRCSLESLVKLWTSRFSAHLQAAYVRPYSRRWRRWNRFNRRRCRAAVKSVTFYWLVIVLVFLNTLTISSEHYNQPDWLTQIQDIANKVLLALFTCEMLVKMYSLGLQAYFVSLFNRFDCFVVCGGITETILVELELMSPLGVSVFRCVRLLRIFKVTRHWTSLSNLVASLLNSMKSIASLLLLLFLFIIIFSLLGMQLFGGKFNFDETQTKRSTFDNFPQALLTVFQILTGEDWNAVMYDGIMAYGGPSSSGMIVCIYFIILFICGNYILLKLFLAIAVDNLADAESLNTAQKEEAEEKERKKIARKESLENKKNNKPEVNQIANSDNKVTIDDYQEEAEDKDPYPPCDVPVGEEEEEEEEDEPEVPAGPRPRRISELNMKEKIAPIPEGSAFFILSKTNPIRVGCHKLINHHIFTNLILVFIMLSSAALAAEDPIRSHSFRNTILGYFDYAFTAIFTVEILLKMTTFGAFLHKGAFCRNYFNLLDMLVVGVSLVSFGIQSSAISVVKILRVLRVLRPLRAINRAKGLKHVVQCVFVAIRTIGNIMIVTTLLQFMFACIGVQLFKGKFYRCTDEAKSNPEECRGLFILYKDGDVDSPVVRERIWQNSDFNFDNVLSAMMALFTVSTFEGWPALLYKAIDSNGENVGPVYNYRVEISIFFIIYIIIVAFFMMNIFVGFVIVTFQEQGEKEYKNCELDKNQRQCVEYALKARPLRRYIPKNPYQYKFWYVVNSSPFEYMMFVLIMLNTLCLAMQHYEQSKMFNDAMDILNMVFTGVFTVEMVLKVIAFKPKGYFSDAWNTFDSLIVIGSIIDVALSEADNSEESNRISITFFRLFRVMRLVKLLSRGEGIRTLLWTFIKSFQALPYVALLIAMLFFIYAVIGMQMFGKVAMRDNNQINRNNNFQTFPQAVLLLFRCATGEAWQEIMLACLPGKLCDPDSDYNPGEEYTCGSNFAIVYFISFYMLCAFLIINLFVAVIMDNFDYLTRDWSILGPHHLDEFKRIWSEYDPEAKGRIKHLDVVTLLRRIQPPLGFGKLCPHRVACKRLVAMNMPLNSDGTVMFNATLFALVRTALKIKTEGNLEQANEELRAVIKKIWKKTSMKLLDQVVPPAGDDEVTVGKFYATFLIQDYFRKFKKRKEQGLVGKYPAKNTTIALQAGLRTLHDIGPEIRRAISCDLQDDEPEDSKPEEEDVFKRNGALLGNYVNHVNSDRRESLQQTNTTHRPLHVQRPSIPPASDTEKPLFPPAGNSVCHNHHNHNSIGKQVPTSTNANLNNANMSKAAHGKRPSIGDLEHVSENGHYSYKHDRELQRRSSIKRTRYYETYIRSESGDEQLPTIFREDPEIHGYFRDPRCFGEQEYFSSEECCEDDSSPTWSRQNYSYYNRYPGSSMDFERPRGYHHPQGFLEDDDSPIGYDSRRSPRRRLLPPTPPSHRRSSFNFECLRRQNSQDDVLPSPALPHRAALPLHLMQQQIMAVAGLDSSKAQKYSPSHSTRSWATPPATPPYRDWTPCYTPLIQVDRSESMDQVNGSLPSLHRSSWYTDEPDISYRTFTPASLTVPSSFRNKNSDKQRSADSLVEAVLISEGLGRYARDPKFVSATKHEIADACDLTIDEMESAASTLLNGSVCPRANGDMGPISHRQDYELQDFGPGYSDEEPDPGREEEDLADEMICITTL
# [3] = Selectivity ratio of IC50 for rabbit CaV1.2alpha1C to IC50 for rat CaV1.3alpha1D
# Procedure, shortened: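 Selectivity is defined as […] the ratio of the CaV1.2 IC50 to the CaV1.3 IC50. Both IC50s come from the Fluo-8 FLIPR calcium influx assay in stably transfected HEK293 cells, each run in triplicate and fitted to a one-site sigmoidal model.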
# Voltage-dependent L-type calcium channel subunit alpha-1C, sequence (P15381 whole entry, canonical isoform): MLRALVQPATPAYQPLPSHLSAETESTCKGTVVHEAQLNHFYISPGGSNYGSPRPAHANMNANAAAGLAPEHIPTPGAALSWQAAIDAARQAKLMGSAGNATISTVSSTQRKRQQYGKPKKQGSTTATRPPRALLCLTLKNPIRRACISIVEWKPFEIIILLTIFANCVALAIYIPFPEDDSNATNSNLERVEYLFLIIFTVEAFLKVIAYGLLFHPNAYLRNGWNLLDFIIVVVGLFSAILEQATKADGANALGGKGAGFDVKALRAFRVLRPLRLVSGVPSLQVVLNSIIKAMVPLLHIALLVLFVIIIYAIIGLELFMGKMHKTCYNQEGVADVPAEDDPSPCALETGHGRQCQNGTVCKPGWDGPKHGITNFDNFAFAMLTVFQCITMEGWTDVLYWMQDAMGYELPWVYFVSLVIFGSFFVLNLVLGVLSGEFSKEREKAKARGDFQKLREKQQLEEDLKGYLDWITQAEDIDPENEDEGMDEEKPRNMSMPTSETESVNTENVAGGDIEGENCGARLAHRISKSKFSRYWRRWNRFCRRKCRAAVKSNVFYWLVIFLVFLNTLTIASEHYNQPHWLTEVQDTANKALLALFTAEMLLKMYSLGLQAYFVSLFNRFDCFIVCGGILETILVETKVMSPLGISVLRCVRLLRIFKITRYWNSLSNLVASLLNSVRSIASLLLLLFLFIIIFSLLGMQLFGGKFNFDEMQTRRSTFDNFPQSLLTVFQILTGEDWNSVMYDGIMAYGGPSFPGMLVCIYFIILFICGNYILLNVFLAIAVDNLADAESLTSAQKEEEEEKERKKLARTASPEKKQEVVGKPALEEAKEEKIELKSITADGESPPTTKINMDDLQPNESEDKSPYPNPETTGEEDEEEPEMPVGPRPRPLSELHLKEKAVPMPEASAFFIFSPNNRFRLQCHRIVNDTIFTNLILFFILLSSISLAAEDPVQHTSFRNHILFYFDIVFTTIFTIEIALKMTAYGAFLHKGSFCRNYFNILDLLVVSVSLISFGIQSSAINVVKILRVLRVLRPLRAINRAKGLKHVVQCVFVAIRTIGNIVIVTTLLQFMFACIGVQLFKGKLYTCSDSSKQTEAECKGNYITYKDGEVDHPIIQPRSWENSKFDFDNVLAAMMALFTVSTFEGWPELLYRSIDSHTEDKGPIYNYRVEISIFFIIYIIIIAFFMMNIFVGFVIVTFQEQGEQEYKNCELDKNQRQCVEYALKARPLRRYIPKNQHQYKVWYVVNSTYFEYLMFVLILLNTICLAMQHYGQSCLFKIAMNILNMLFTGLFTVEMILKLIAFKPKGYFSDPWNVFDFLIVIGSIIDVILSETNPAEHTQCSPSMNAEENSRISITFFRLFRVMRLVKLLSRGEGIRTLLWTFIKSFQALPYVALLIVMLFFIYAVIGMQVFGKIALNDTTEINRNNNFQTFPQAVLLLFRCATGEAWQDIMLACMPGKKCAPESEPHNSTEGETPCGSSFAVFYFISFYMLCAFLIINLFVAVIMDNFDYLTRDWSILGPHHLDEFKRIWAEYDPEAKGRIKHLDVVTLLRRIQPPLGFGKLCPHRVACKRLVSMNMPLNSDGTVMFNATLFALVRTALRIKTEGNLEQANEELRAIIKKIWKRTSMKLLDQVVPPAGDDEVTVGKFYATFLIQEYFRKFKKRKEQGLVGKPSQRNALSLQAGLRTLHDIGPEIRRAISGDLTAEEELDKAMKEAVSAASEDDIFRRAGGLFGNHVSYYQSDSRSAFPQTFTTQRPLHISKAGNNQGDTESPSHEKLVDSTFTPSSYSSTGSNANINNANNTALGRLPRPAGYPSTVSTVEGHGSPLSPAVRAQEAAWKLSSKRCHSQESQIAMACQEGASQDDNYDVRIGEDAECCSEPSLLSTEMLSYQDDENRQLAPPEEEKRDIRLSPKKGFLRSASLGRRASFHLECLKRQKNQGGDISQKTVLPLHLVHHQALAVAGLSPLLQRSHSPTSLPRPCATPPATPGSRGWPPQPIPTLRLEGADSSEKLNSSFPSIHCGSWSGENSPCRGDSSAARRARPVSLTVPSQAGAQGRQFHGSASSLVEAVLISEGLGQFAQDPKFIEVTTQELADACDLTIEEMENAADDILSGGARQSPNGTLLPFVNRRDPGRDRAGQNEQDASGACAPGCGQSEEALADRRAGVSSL
structure (smiles),measurement,setting,value
O=C1CC(=O)N(C2CCCC2)C(=O)N1CCc1cc(Cl)cc(Cl)c1,IC50,[1],3.3 µM
same,IC50,[2],1.4 µM
CC(C)OC(=O)[C@H]1CC[C@@H](N2C(=O)CC(=O)N(CCc3cccc(Cl)c3)C2=O)C1,IC50,[1],8.5 µM
same,IC50,[2],10.4 µM
O=C1CC(=O)N(C2CCCC2)C(=O)N1CC1(c2ccc(Cl)cc2)CC1,IC50,[1],> 100 µM
same,IC50,[2],7.3 µM
O=C1CC(=O)N(C2CCCC2)C(=O)N1CCc1cccc(Cl)c1,IC50,[1],> 100 µM
same,IC50,[2],6.3 µM
C[C@@H]1[C@@H](C)CC[C@@H]1N1C(=O)CC(=O)N(CCc2cccc(Cl)c2)C1=O,IC50,[1],13.2 µM
same,IC50,[2],3.09 µM
CC(CN1C(=O)CC(=O)N(C2CCCC2)C1=O)c1cccc(Cl)c1 (stereo not drawn),IC50,[1],20.7 µM
same,IC50,[2],4.2 µM
CCOC(=O)[C@@H]1CCC[C@@H]1N1C(=O)CC(=O)N(CCc2cccc(Cl)c2)C1=O,IC50,[1],12.6 µM
same,IC50,[2],12 µM
O=C1CC(=O)N(C2CC3CCC2C3)C(=O)N1CCc1cccc(C(F)(F)F)c1 (racemic),IC50,[1],100 µM
same,IC50,[2],2.4 µM
CC1(C)[C@@H]2CC[C@@]1(C)[C@@H](N1C(=O)CC(=O)N(CCc3ccc(Cl)cc3)C1=O)C2,IC50,[1],> 100 µM
same,IC50,[2],> 100 µM
C[C@H](c1cccc2ccccc12)N1C(=O)CC(=O)N(C2CCCC2)C1=O,IC50,[1],6.15 µM
same,IC50,[2],4.6 µM
O=C1CC(=O)N(C2CCCC2)C(=O)N1CCC(c1ccccc1)c1ccccc1,IC50,[1],4.7 µM
same,IC50,[2],4.1 µM
CC(C)C(=O)OCC1(N2C(=O)CC(=O)N(CCc3cccc(Cl)c3)C2=O)CCCC1,IC50,[1],10.6 µM
same,IC50,[2],11.9 µM
CC1(C)CCC[C@@H]1N1C(=O)CC(=O)N(CCc2ccc(Cl)cc2)C1=O,IC50,[1],2.3 µM
same,IC50,[2],1.7 µM
C[C@@H]1[C@@H](N2C(=O)CC(=O)N(CCc3cccc(Cl)c3)C2=O)C[C@H]2C[C@@H]1C2(C)C,IC50,[1],> 100 µM
same,IC50,[2],> 100 µM
COc1ccc([C@@H]2Sc3ccccc3N(CCN(C)C)C(=O)[C@@H]2OC(C)=O)cc1,Ratio IC50,[3],< 2
COc1ccc(CCN(C)CCCC(C#N)(c2ccc(OC)c(OC)c2)C(C)C)cc1OC (stereo not drawn),Ratio IC50,[3],< 2
COC(=O)C1(N2C(=O)CC(=O)N(CCc3cccc(Cl)c3)C2=O)CCCC1,IC50,[1],33.4 µM
same,IC50,[2],32.7 µM
CC(=O)OCC1(N2C(=O)CC(=O)N(CCc3cccc(Cl)c3)C2=O)CCCC1,IC50,[1],29.1 µM
same,IC50,[2],39.3 µM
CC1(C)[C@@H]2CC[C@@]1(C)[C@@H](N1C(=O)CC(=O)N(CCc3cccc(Cl)c3)C1=O)C2,IC50,[1],> 100 µM
same,IC50,[2],> 100 µM
CC(Cc1ccc(Cl)cc1)N1C(=O)CC(=O)N(C2CC3CCC2C3)C1=O (racemic),IC50,[1],4.1 µM
same,IC50,[2],3.6 µM
O=C1CC(=O)N(C2CCCC2)C(=O)N1Cc1ccc(Cl)cc1,IC50,[1],51.7 µM
same,IC50,[2],17.9 µM
C[C@H]1CCC[C@@H]1N1C(=O)CC(=O)N(CCc2ccc(Cl)cc2)C1=O (racemic),IC50,[1],23 µM
same,IC50,[2],7 µM
O=C1CC(=O)N(C2CCCc3ccccc32)C(=O)N1C1CCCC1 (stereo not drawn),IC50,[1],20 µM
same,IC50,[2],19.7 µM
CC(C)c1ccc(CCN2C(=O)CC(=O)N(C3CCCC3)C2=O)cc1,IC50,[1],57.6 µM
same,IC50,[2],39 µM
C[C@@H]1[C@@H](N2C(=O)CC(=O)N(CCc3ccc(Cl)cc3)C2=O)C[C@H]2C[C@@H]1C2(C)C,IC50,[1],28 µM
same,IC50,[2],22 µM
O=C1CC(=O)N([C@@H]2C[C@@H]3CC[C@H]2C3)C(=O)N1CCc1cccc(C(F)(F)F)c1,IC50,[1],76.6 µM
same,IC50,[2],2.1 µM
CCC1CCC(N2C(=O)CC(=O)N(CCc3cccc(Cl)c3)C2=O)C1 (stereo not drawn),IC50,[1],15 µM
same,IC50,[2],7.3 µM
O=C1CC(=O)N(C2CCc3ccccc32)C(=O)N1C1CCCC1 (stereo not drawn),IC50,[1],24.8 µM
same,IC50,[2],19.9 µM
O=C1CC(=O)N(C2CC3CCC2C3)C(=O)N1CCc1cc(Cl)cc(Cl)c1 (racemic),IC50,[1],4.6 µM
same,IC50,[2],2.7 µM
COC(=O)[C@H](Cc1ccccc1)N1C(=O)CC(=O)N(C2CCCC2)C1=O,IC50,[1],> 100 µM
same,IC50,[2],> 100 µM
CC1(C)CCC[C@H]1N1C(=O)CC(=O)N(CCc2ccc(Cl)cc2)C1=O,IC50,[1],4.8 µM
same,IC50,[2],4.7 µM
CC(CN1C(=O)CC(=O)N(C2CC3CCC2C3)C1=O)c1ccc(Cl)cc1 (racemic),IC50,[1],8 µM
same,IC50,[2],3.4 µM
C[C@H]1CCCC[C@H]1N1C(=O)CC(=O)N(CCc2cccc(Cl)c2)C1=O,IC50,[1],3.7 µM
same,IC50,[2],3.7 µM
CO[C@H]1CCC[C@@H]1N1C(=O)CC(=O)N(CCc2cccc(Cl)c2)C1=O,IC50,[1],34.6 µM
same,IC50,[2],30.3 µM
CCC1CCC(N2C(=O)CC(=O)N(CCc3ccc(Cl)cc3)C2=O)C1 (racemic),IC50,[1],29 µM
same,IC50,[2],6.7 µM
CC(=O)O[C@H]1CCC[C@@H]1N1C(=O)CC(=O)N(CCc2cccc(Cl)c2)C1=O,IC50,[1],48.1 µM
same,IC50,[2],> 100 µM
CC(C)(CN1C(=O)CC(=O)N(C2CCCC2)C1=O)c1cccc(C(F)(F)F)c1,IC50,[1],4.2 µM
same,IC50,[2],2.2 µM
CC(C)(CN1C(=O)CC(=O)N(C2CC3CCC2C3)C1=O)c1cccc(Cl)c1 (mixture of isomers),IC50,[1],2.8 µM
same,IC50,[2],2.3 µM
O=C1CC(=O)N([C@H]2CCNC2)C(=O)N1CCc1cccc(Cl)c1,IC50,[1],> 100 µM
same,IC50,[2],> 100 µM
O=C1CC(=O)N([C@H]2C[C@H]3CC[C@@H]2C3)C(=O)N1CCc1cccc(C(F)(F)F)c1,IC50,[1],> 100 µM
same,IC50,[2],3 µM
O=C1CC(=O)N([C@H]2CCC[C@@H]2O)C(=O)N1CCc1cccc(Cl)c1,IC50,[1],> 100 µM
same,IC50,[2],> 100 µM
O=C1CC(=O)N(C2CCCC2)C(=O)N1Cc1cccc(Cl)c1,IC50,[1],46.7 µM
same,IC50,[2],43 µM
CC1CCC(N2C(=O)CC(=O)N(CCc3ccc(Cl)cc3)C2=O)CC1 (stereo not drawn),IC50,[1],30 µM
same,IC50,[2],11 µM
CC1(C)CCC[C@H]1N1C(=O)CC(=O)N(CCc2cccc(C(F)(F)F)c2)C1=O,IC50,[1],3.1 µM
same,IC50,[2],2.7 µM
O=C1CC(=O)N(C[C@H]2CCCO2)C(=O)N1CCc1ccc(Cl)cc1,IC50,[1],> 100 µM
same,IC50,[2],> 100 µM
CCC(CC)N1C(=O)CC(=O)N(CCc2cccc(Cl)c2)C1=O,IC50,[1],25.5 µM
same,IC50,[2],11.7 µM
O=C1CC(=O)N([C@H]2C[C@H]3CC[C@@H]2C3)C(=O)N1CCc1ccc(Cl)cc1,IC50,[1],100 µM
same,IC50,[2],2.1 µM
CC1(C)[C@@H]2CC[C@H](CN3C(=O)CC(=O)N(CCc4cccc(Cl)c4)C3=O)[C@H]1C2,IC50,[1],47 µM
same,IC50,[2],40 µM
COC(=O)[C@@H](Cc1ccccc1)N1C(=O)CC(=O)N(C2CCCC2)C1=O,IC50,[1],44.3 µM
same,IC50,[2],55 µM
O=C1CC(=O)N(C2CCCC2)C(=O)N1c1cccc(C(F)(F)F)c1,IC50,[1],> 100 µM
same,IC50,[2],> 100 µM
C[C@H]1[C@H](N2C(=O)CC(=O)N(CCc3cccc(Cl)c3)C2=O)C[C@@H]2C[C@H]1C2(C)C,IC50,[1],> 100 µM
same,IC50,[2],> 100 µM
CC1CCC(N2C(=O)CC(=O)N(CCc3cccc(Cl)c3)C2=O)C1 (stereo not drawn),IC50,[1],38 µM
same,IC50,[2],3.7 µM
O=C1CC(=O)N(C2CCCC2)C(=O)N1CCc1ccc(-c2ccccc2)cc1,IC50,[1],5.4 µM
same,IC50,[2],4.4 µM
O=C(OCc1ccccc1)N1CC[C@H](N2C(=O)CC(=O)N(CCc3cccc(Cl)c3)C2=O)C1,IC50,[1],33.9 µM
same,IC50,[2],50.3 µM
COC(=O)C(Cc1ccc(Cl)cc1)N1C(=O)CC(=O)N(C2CCCC2)C1=O (stereo not drawn),IC50,[1],13.4 µM
same,IC50,[2],7.5 µM
O=C1CC(=O)N(C2CC3CCC2C3)C(=O)N1CCc1cc(C(F)(F)F)cc(C(F)(F)F)c1 (mixture of isomers),IC50,[1],3.8 µM
same,IC50,[2],1.8 µM
C[C@H]1CCC[C@H]1N1C(=O)CC(=O)N(CCc2ccc(Cl)cc2)C1=O,IC50,[1],10 µM
same,IC50,[2],2.8 µM
CC1CCC(N2C(=O)CC(=O)N(CCc3cccc(Cl)c3)C2=O)CC1 (stereo not drawn),IC50,[1],46 µM
same,IC50,[2],35 µM
CC1CCC(N2C(=O)CC(=O)N(CCc3ccc(Cl)cc3)C2=O)C1 (stereo not drawn),IC50,[1],20.4 µM
same,IC50,[2],9.8 µM
CC1(C)CCC(N2C(=O)CC(=O)N(CCc3cccc(Cl)c3)C2=O)C1 (stereo not drawn),IC50,[1],43 µM
same,IC50,[2],5.6 µM
COC(=O)C1=C(C)NC(C)=C(C(=O)OC(C)C)C1c1cccc2nonc12 (stereo not drawn),Ratio IC50,[3],< 2
CC(C)C(=O)O[C@H]1CCC[C@@H]1N1C(=O)CC(=O)N(CCc2cccc(Cl)c2)C1=O,IC50,[1],12.9 µM
same,IC50,[2],13.7 µM
O=C1CC(=O)N(C[C@H]2CCCO2)C(=O)N1CCc1cccc(Cl)c1,IC50,[1],41 µM
same,IC50,[2],> 100 µM
C[C@H](C1CCCCC1)N1C(=O)CC(=O)N(CCc2cccc(Cl)c2)C1=O,IC50,[1],> 100 µM
same,IC50,[2],9.7 µM
CC1(C)[C@@H]2CC[C@H](CN3C(=O)CC(=O)N(CCc4ccc(Cl)cc4)C3=O)[C@H]1C2,IC50,[1],> 100 µM
same,IC50,[2],> 100 µM
C[C@H]1CCCC[C@H]1N1C(=O)CC(=O)N(CCc2ccc(Cl)cc2)C1=O,IC50,[1],8.3 µM
same,IC50,[2],6.1 µM
C[C@@H](C1CCCCC1)N1C(=O)CC(=O)N(CCc2cccc(Cl)c2)C1=O,IC50,[1],> 100 µM
same,IC50,[2],4.3 µM
C[C@@H]1CCC[C@@H]1N1C(=O)CC(=O)N(CCc2ccc(Cl)cc2)C1=O,IC50,[1],5.1 µM
same,IC50,[2],3.1 µM
O=C1CC(=O)N(C2Cc3ccccc3C2)C(=O)N1C1CCCC1,IC50,[1],16.4 µM
same,IC50,[2],14.4 µM
O=C(O)[C@H]1CC[C@@H](N2C(=O)CC(=O)N(CCc3cccc(Cl)c3)C2=O)C1,IC50,[1],> 100 µM
same,IC50,[2],> 100 µM
CC1(C)CCC(N2C(=O)CC(=O)N(CCc3ccc(Cl)cc3)C2=O)C1 (stereo not drawn),IC50,[1],26 µM
same,IC50,[2],3.7 µM
C[C@H]1[C@H](N2C(=O)CC(=O)N(CCc3ccc(Cl)cc3)C2=O)C[C@@H]2C[C@H]1C2(C)C,IC50,[1],> 100 µM
same,IC50,[2],18 µM
C[C@H](c1cccc2ccccc12)N1C(=O)CC(=O)N(CCc2cccc(Cl)c2)C1=O,IC50,[1],10 µM
same,IC50,[2],10.8 µM
